Laboratory results published in ChEMBL document CHEMBL1811838, “Antimalarial activity of natural and synthetic prodiginines” (J Med Chem, 2011).

Key:
Plasmodium falciparum [1] = assay: Antimalarial activity Plasmodium falciparum D6 after 72 hrs by SYBR Green I based fluorescence assay; format: functional, organism-based; details: D6, 72 h
Procedure, shortened: (§1)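 P. falciparum (D6 pansensitive; Dd2 MDR) cultured under standard conditions and grown 72 h with varying compound concentrations, chloroquine positive control or no drug, each condition in quadruplicate. Growth measured by SYBR Green I fluorescence with minor modifications; IC50 = concentration inhibiting growth by 50%.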

[2] = Toxicity in C57BL/6J mouse splenic lymphocytes after 72 hrs by Alamar blue Assay; format: cell-based; details: splenic lymphocyte
Procedure, shortened: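 Splenic lymphocytes from C57BL/6J mice washed, then stimulated with 1 μg/mL concanavalin A in RPMI/10% FBS with 50 μM β-mercaptoethanol. Seeded at 2 × 10^5 cells/well with serially diluted compound for 72 h at 37 °C, 5% CO2. Resazurin added (final 10 μM) for another 24 h; fluorescence read at ex 560/em 590 nm.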

Plasmodium falciparum [3] = assay: Antimalarial activity multidrug-resistant Plasmodium falciparum Dd2 after 72 hrs by SYBR Green I based fluorescence assay; format: functional, organism-based; details: Dd2, 72 h; procedure, shortened: as §1
Mus musculus [4] = assay: Toxicity in Plasmodium yoelii infected CF-1 mouse assessed as weight loss at 25 mg/kg, po qd for 3 days relative to control; format: organism-based; design: dose 25 mg/kg, route oral; details: in vivo, 72 h
Procedure, shortened: (§2)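 Female outbred CF-1 mice were infected i.v. via the tail vein with 5 × 10^5 P. yoelii Kenya-infected erythrocytes, in groups of five. Compound or vehicle alone was given by gavage in caprylic/capric triglyceride once daily for 3 days, starting 24 h post-infection. One day after the last dose, Giemsa-stained thin smears were scored by microscopy for % parasitemia versus untreated controls. Group mean weight was recorded as day 3 versus day 0.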

Plasmodium yoelii [5] = assay: Antimalarial activity Plasmodium yoelii infected in CF-1 mouse assessed as reduction of parasitemia at 25 mg/kg, po qd for 3 days administered 24 hrs after infection measured after 24 hrs last dose relative to control; format: functional; design: scale not given: the % may be the effect or the level left
Procedure, shortened: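 Female outbred CF-1 mice infected iv (tail vein) with 5 × 10^5 P. yoelii Kenya-infected erythrocytes. Groups of five given compound or vehicle alone by gavage in caprylic/capric triglyceride once daily for 3 days starting 24 h post-infection. One day after last dose, Giemsa-stained thin smears scored microscopically for % infected erythrocytes vs untreated controls. Group mean weight day 3 vs day 0. Smear-negative mice followed; parasite-free at 28 days counted cured.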

Plasmodium yoelii [6] = assay: Antimalarial activity Plasmodium yoelii infected in CF-1 mouse assessed as reduction of parasitemia at 5 mg/kg, po qd for 3 days administered 24 hrs after infection measured after 24 hrs last dose relative to control; format: functional; design: scale not given: the % may be the effect or the level left; procedure, shortened: as §2
Mus musculus [7] = assay: Toxicity in Plasmodium yoelii infected CF-1 mouse assessed as weight loss at 5 mg/kg, po qd for 3 days relative to control; format: organism-based; design: dose 5 mg/kg, route oral; details: in vivo, 72 h; procedure, shortened: as §2

Row | Compound | IC50 (Plasmodium falciparum [1]) | IC50 [2] | IC50 (Plasmodium falciparum [3]) | Activity (Mus musculus [4]) | Activity (Plasmodium yoelii [5]) | Activity (Plasmodium yoelii [6]) | Activity (Mus musculus [7])
1 | CCCCCCCCCCCCCCCCc1ccc(/C=C2\N=C(c3ccc[nH]3)C=C2OC)[nH]1 | 300 nM | < 125 nM | 400 nM | – | – | – | –
2 | CCCCCC1=C/C(=C/c2[nH]c(-c3ccc[nH]3)cc2OC)N=C1C [PRODIGIOSIN] | 8 nM | – | – | – | – | – | –
3 | COC1=CC(c2ccc[nH]2)=N/C1=C\c1[nH]c(Cc2cccc(F)c2)cc1Cc1cccc(F)c1 | 5.1 nM | < 125 nM | 6.7 nM | – | – | – | –
4 | COC1=CC(c2ccc[nH]2)=N/C1=C\c1[nH]c(Cc2ccc(Cl)cc2Cl)cc1Cc1ccc(Cl)cc1Cl | 12.6 nM | < 125 nM | 11 nM | – | – | – | –
5 | CCCc1ccc(/C=C2\N=C(c3ccc[nH]3)C=C2OC)[nH]1 | 2300 nM | – | – | – | – | – | –
6 | CCCCCCCCCCc1cc[nH]c1/C=C1\N=C(c2ccc[nH]2)C=C1OC | 8 nM | < 125 nM | 10 nM | – | – | – | –
7 | CCCc1cc(CCC2CCCCC2)c(/C=C2\N=C(c3ccc[nH]3)C=C2OC)[nH]1 | 1.7 nM | < 125 nM | 1.3 nM | 84.5% | 100% | 97% | 101.5%
8 | CCCCCCCCc1cc(Cc2ccc(Br)cc2)c(/C=C2\N=C(c3ccc[nH]3)C=C2OC)[nH]1 | 4 nM | < 125 nM | 2.9 nM | – | – | – | –
9 | CCCCCCCc1cc(Cc2ccc(Cl)cc2)c(/C=C2\N=C(c3ccc[nH]3)C=C2OC)[nH]1 | 2.8 nM | < 125 nM | 2.2 nM | – | – | – | –
10 | COC1=CC(c2ccc[nH]2)=N/C1=C\c1[nH]ccc1Cc1ccc(Cl)cc1 | 65 nM | < 125 nM | 81 nM | 105% | 90% | 38% | 101.2%
11 | COC1=CC(c2cc3ccccc3[nH]2)=N/C1=C\c1[nH]c(C)cc1C [OBATOCLAX] | 4250 nM | < 125 nM | 4950 nM | – | – | – | –
12 | CCCCCCc1cc(Cc2ccc(Cl)cc2)c(/C=C2\N=C(c3ccc[nH]3)C=C2OC)[nH]1 | 2 nM | < 125 nM | 1.8 nM | 96% | 100% | 99% | 100.3%
13 | CCCCCCCCCCCCCCCCc1cc[nH]c1/C=C1\N=C(c2ccc[nH]2)C=C1OC | > 25000 nM | 3630 nM | > 25000 nM | – | – | – | –
14 | CCCCc1ccc(/C=C2\N=C(c3ccc[nH]3)C=C2OC)[nH]1 | 1780 nM | < 125 nM | 1590 nM | – | – | – | –
15 | COC1=CC(c2ccc[nH]2)=N/C1=C\c1[nH]ccc1CC(C)C | 460 nM | < 125 nM | 230 nM | – | – | – | –
16 | COC1=CC(c2ccc[nH]2)=N/C1=C\c1[nH]ccc1Cc1ccc(OC)cc1 | 170 nM | < 125 nM | 156 nM | – | – | – | –
17 | CCCCCCc1cc(CCC)c(/C=C2\N=C(c3ccc[nH]3)C=C2OC)[nH]1 | 4.5 nM | < 125 nM | 4 nM | – | – | – | –
18 | COC1=CC(c2ccc[nH]2)=N/C1=C\c1[nH]c(Cc2ccc(Br)cc2)cc1Cc1ccc(F)cc1 | 5.7 nM | < 125 nM | 5.1 nM | – | – | – | –
19 | COC1=CC(c2ccc[nH]2)=N/C1=C\c1[nH]c(Cc2ccc(F)cc2)cc1Cc1ccc(Cl)cc1 | – | < 125 nM | 6.1 nM | – | – | – | –
20 | CCCCCCc1cc(Cc2ccc(F)cc2)c(/C=C2\N=C(c3ccc[nH]3)C=C2OC)[nH]1 | – | 1460 nM | 0.9 nM | – | – | – | –
21 | CCN(CC)CCCC(C)Nc1ccnc2cc(Cl)ccc12 (stereo unspecified) [CHLOROQUINE] | – | 16000 nM | – | – | – | – | –
22 | COC1=CC(c2ccc[nH]2)=N/C1=C\c1[nH]ccc1Cc1ccc2ccccc2c1 | 56 nM | – | – | – | – | – | –
23 | COC1=CC(c2ccc[nH]2)=N/C1=C\c1[nH]c(CCC2CCCCC2)cc1CCC1CCCCC1 | 5.3 nM | < 125 nM | 3.5 nM | – | – | – | –
24 | CCCCCCCc1cc(CCCCCC)c(/C=C2\N=C(c3ccc[nH]3)C=C2OC)[nH]1 | 2.1 nM | < 125 nM | 1.2 nM | – | – | – | –
25 | CCCCCCCCc1cc(Cc2ccc(F)cc2)c(/C=C2\N=C(c3ccc[nH]3)C=C2OC)[nH]1 | 1.3 nM | < 125 nM | 1.2 nM | – | – | – | –
26 | CCCCCCc1cc[nH]c1/C=C1\N=C(c2ccc[nH]2)C=C1OC | 28 nM | < 125 nM | 7 nM | – | – | – | –
27 | CCCCc1cc[nH]c1/C=C1\N=C(c2ccc[nH]2)C=C1OC | 80 nM | < 125 nM | 18 nM | – | – | – | –
28 | COC1=CC(c2ccc[nH]2)=N/C1=C\c1[nH]c(Cc2ccc(F)cc2)cc1Cc1ccc(F)cc1 | 5.6 nM | < 125 nM | 5.7 nM | – | – | – | –
